Reference: ChEMBL document CHEMBL1157816, “Action of a pentacyclic triterpenoid, maslinic acid, against Toxoplasma gondii” (J Nat Prod, 2010)
Calls of active or inactive are those of the source. The calls are words filed in the database; no cut-off is given here.

Experiments:
[1] = Toxicity in african green monkey Vero cells by alamar blue assay; assay type: cell-based; conditions: chlorocebus sabaeus, read-out: LD50 (the source's name)
Method in brief: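 Semiconfluent Vero cells (1 × 10^4/well; DMEM, 10% heat-inactivated FCS, 2 mM glutamine, penicillin/streptomycin) exposed to compound dilutions (3.9-500 µM series) with Alamar Blue for 24 h, 37 °C, 5% CO2. Controls are medium, AB and drug blanks, plus cells with DMSO. Percent AB reduction is read from absorbance at 570/600 nm against the DMSO control by the manufacturer's formula. LD50 reported as mean ± SEM.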

Toxoplasma gondii [2] = assay: Antimicrobial activity against Toxoplasma gondii RH tachyzoites assessed as inhibition of parasite invasion of african green monkey Vero cells pretreated for 1 hr before cell infection measured 48 hrs post infection; assay type: functional; conditions: read-out: ID50 (the source's name)
Method in brief: (§1)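 Purified RH tachyzoites (2.5 × 10^5) pretreated 1 h at 37 °C in medium with compound (250-15.6 µM) or DMSO control. They then infected semiconfluent Vero cells at 10 parasites/cell (37 °C, 5% CO2), after which medium was replaced. Slides fixed in methanol at 24 or 48 h and stained with Diff-Quick. Percentage parasitism from 500 cells per slide by light microscopy; three repeats; mean ± SEM; ID50 reported.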

Vero [3] = assay: Inhibition of serine protease in excreted-secreted products fraction of […] secretion proteins of Toxoplasma gondii RH tachyzoites infected in african green monkey Vero cells by SDS-PAGE and zymography; assay type: cell-based
Method in brief: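 Tachyzoites (6 × 10^7 in 100 µL serum-free DMEM) pretreated 15 min at room temperature with compound at various concentrations. Micronemal secretion induced at 37 °C with 200 mM ethanol and stopped on ice after centrifugation. The ESP fraction was run in nonreducing 12% SDS-PAGE containing 0.1% gelatin at 90 V, 4 °C. Gel washed in 2.5% Triton X-100, developed overnight at 37 °C in Tris/CaCl2 pH 6.8 and Coomassie-stained; cleared bands read as activity.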

Toxoplasma gondii [4] = assay: Antimicrobial activity against Toxoplasma gondii RH tachyzoites assessed as inhibition of parasite invasion of african green monkey Vero cells pretreated for 1 hr before cell infection measured 24 to 48 hrs post infection; assay type: functional
Method in brief: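 RH tachyzoites (mouse ascites, passaged in Vero cells, needle- and 5 µm filter-purified), 2.5 × 10^5 pretreated 1 h at 37 °C in medium with compound (250-15.6 µM) or DMSO control. They then infect semiconfluent Vero cells at 10 parasites/cell, 37 °C, 5% CO2. Medium is replaced. Slides are methanol-fixed and Diff-Quick stained at 24 and 48 h. Percent parasitised is scored by light microscopy in 500 cells/slide, three repeats, mean ± SEM, giving ID50.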

Toxoplasma gondii [5] = assay: Antimicrobial activity against Toxoplasma gondii RH tachyzoites assessed as inhibition of parasite gliding motility pretreated for 15 mins; assay type: functional
Method in brief: (§2)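 RH-strain tachyzoites (passaged in Balb/c mice and Vero cells, filter-purified) pretreated 15 min at 37 °C with compound at 50, 25 or 10 µM; DMSO at maximum solvent level as control. Slides coated with 0.1% poly-L-lysine in PBS pH 7.2. Fixed in 4% formaldehyde/0.02% glutaraldehyde, stained with anti-SAG-1 (P30) mAb 1/50 plus FITC anti-IgG 1/100; trail number and length scored by confocal microscopy.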

Toxoplasma gondii [6] = assay: Cytopathic effect against Toxoplasma gondii RH extracellular tachyzoites infected in african green monkey Vero cells assessed as induction of morphological changes at 25 uM after 4 hrs by electron microscopy; assay type: functional, organism-based
Method in brief: (§3)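 Purified extracellular tachyzoites exposed to 25 µM compound for 4 or 8 h. Fixed in 2.5% glutaraldehyde in cacodylate buffer, postfixed 30 min in 1% buffered OsO4, dehydrated and embedded in Spurr resin. Ultrathin sections stained with 8% uranyl acetate then 0.2% lead citrate and examined by transmission electron microscopy.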

Toxoplasma gondii [7] = assay: Antimicrobial activity against Toxoplasma gondii RH tachyzoites assessed as inhibition of parasite gliding motility at 25 uM pretreated for 15 mins; assay type: functional; method in brief: as §2
Toxoplasma gondii [8] = assay: Cytopathic effect against Toxoplasma gondii RH extracellular tachyzoites infected in african green monkey Vero cells assessed as induction of morphological changes at 25 uM after 8 hrs by electron microscopy; assay type: functional, organism-based; method in brief: as §3
Toxoplasma gondii [9] = assay: Antimicrobial activity against Toxoplasma gondii RH tachyzoites assessed as inhibition of parasite gliding motility at 50 uM pretreated for 15 mins; assay type: functional; method in brief: as §2
Toxoplasma gondii [10] = assay: Antimicrobial activity against Toxoplasma gondii RH tachyzoites assessed as inhibition of parasite invasion of african green monkey Vero cells pretreated for 1 hr before cell infection measured 24 hrs post infection; assay type: functional; conditions: read-out: ID50 (the source's name); method in brief: as §1
Vero [11] = assay: Inhibition of serine protease in excreted-secreted products fraction of Toxoplasma gondii RH tachyzoites infected in african green monkey Vero cells by SDS-PAGE and zymography; assay type: cell-based
Method in brief: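 Purified tachyzoites (6 × 10^7/100 µL DMEM without serum) pretreated 15 min at room temperature with compound at various concentrations. Micronemal secretion is induced at 37 °C with 200 mM ethanol, then the parasites are pelleted and secretion stopped on ice. The ESP fraction goes in nonreducing sample buffer onto 12% SDS-PAGE with 0.1% gelatin, run at 90 V, 4 °C. The gel gets 2.5% Triton X-100 for 60 min, then develops overnight at 37 °C (50 mM Tris-HCl, 10 mM CaCl2, pH 6.8). Coomassie stain.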

Toxoplasma gondii [12] = assay: Antimicrobial activity against Toxoplasma gondii RH tachyzoites assessed as inhibition of parasite gliding motility at 10 uM pretreated for 15 mins; assay type: functional; method in brief: as §2
Toxoplasma gondii [13] = assay: Cytopathic effect against Toxoplasma gondii RH intracellular tachyzoites infected in african green monkey Vero cells assessed as induction of morphological changes at 25 uM by electron microscopy; assay type: functional, organism-based
Method in brief: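 Vero cultures infected 24 h, then treated with 25 µM compound for 8 h. Fixed in 2.5% glutaraldehyde in cacodylate buffer, scraped, postfixed 30 min in 1% OsO4 and embedded in Spurr resin. Sections stained with uranyl acetate and lead citrate and viewed by TEM.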

Compound	CC50 [1] [µM]	IC50 (Toxoplasma gondii [2]) [µM]	inhibition (Vero [3])	inhibition (Toxoplasma gondii [4])	inhibition (Toxoplasma gondii [5])	inhibition (INH) (Toxoplasma gondii [5]) [%]	inhibition (Toxoplasma gondii [6])	inhibition at 25 µM (Toxoplasma gondii [7]) [%]	inhibition (Toxoplasma gondii [8])	inhibition at 50 µM (Toxoplasma gondii [9]) [%]	IC50 (Toxoplasma gondii [10]) [µM]	inhibition (Vero [11])	inhibition at 10 µM (Toxoplasma gondii [12]) [%]	inhibition (Toxoplasma gondii [13])
NCCc1ccc(S(=O)(=O)F)cc1	36.9													
CC1(C)CC[C@]2(C(=O)O)CC[C@]3(C)C(=CC[C@@H]4[C@@]5(C)C[C@@H](O)[C@H](O)C(C)(C)[C@@H]5CC[C@]43C)[C@@H]2C1 [MASLINIC ACID]	237	8	Active	Dose-dependent effect	Dose-dependent effect	100	Active	59.7	Active	≥ 100	46	Dose-dependent effect	58.8	Active
O=S(=O)(F)Cc1ccccc1 [PHENYLMETHYLSULFONYLFLUORIDE]	133											Dose-dependent effect		
